Legend:
[1] = biological target: T1, human recombinant GIVA cPLA2 (Homo sapiens, UniProt P47712); assay type: biochemical
T1 sequence (P47712 1-749): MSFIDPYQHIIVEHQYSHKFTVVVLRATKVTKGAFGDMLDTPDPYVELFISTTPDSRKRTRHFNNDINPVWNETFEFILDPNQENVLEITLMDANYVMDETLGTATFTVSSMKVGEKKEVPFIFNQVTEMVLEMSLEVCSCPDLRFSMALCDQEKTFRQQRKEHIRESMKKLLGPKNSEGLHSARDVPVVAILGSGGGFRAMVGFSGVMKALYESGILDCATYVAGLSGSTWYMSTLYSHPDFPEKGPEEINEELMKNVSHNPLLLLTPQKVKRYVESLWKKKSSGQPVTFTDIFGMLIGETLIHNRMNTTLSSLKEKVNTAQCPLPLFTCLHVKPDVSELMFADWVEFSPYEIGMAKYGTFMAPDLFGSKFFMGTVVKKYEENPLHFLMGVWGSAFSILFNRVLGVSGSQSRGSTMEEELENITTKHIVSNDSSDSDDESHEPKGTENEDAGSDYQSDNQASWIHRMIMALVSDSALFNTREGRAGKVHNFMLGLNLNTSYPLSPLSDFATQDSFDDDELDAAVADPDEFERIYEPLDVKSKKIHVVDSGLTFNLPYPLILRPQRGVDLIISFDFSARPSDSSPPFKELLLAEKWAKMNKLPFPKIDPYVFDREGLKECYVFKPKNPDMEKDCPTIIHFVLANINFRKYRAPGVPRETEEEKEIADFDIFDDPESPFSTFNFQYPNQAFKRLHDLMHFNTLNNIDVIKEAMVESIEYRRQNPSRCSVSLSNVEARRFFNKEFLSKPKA

[2] = plasma stability study; assay type: in vitro ADME; conditions: 37 °C, 1 mg/mL
Outline: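 Test compound added to preheated human plasma (37 °C) at a final 1 mg/mL. Aliquots taken at 0, 15, 30 and 60 min, quenched with acetonitrile, vortexed and centrifuged 5 min. Supernatants analysed by LC-HRMS/MS (negative ESI, C18 column, acetonitrile/isopropanol–water gradient with 0.01% formic acid). Each sample run in triplicate. Percent remaining relative to initial concentration plotted against time.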

Row | Compound | parent compound in human plasma after 30 min [2] | inhibition of GIVA cPLA2 (in words) [1] | other results
1 | CCCCOc1ccc(CCCCC(=O)C(=O)OCCCCC(=O)O)cc1 [Compound 25a, 5-((6-(4-Butoxyphenyl)-2-oxohexanoyl)oxy)pentanoic Acid] | not detectable |  | times less potent than 25b against GIVA cPLA2 [1]: 3 times
2 | CCCCOc1ccc(CCCCC(=O)C(=O)O)cc1 [Compound 29, 6-(4-Butoxyphenyl)-2-oxohexanoic Acid] |  | very weak inhibition | 
3 | CCCCCCOc1ccc(CCCCC(=O)C(=O)OCCCCC(=O)O)cc1 [Compound 25b, 5-((6-(4-(Hexyloxy)phenyl)-2-oxohexanoyl)oxy)pentanoic Acid] | not detectable |  | selectivity for GIVA cPLA2 over GVIA iPLA2 [1]: at least 500 fold; times more potent than 6 against GIVA cPLA2 [1]: 4 times
4 | 5-((6-(4-Butoxyphenyl)hexanoyl)oxy)pentanoic Acid [Compound 27b] |  | no inhibition | 
5 | 5-((6-(4-Butoxyphenyl)-2-fluorohexanoyl)oxy)pentanoic Acid [Compound 27a] |  | abolished the inhibitory potency | percent parent compound remaining after 1 h ([2]; human plasma, 1 h): ~100%

Source: paper PMC6120731 (ACS Omega, 2018)
